We go through 54 compounds from ChEMBL document CHEMBL1275350, “First in class, potent, and orally bioavailable NADPH oxidase isoform 4 (Nox4) inhibitors for the treatment of idiopathic pulmonary fibrosis” (J Med Chem, 2010).

One data set has as its target T1, NADPH oxidase 4 (Homo sapiens, UniProt Q9NPH5).
T1 sequence (Q9NPH5 whole entry): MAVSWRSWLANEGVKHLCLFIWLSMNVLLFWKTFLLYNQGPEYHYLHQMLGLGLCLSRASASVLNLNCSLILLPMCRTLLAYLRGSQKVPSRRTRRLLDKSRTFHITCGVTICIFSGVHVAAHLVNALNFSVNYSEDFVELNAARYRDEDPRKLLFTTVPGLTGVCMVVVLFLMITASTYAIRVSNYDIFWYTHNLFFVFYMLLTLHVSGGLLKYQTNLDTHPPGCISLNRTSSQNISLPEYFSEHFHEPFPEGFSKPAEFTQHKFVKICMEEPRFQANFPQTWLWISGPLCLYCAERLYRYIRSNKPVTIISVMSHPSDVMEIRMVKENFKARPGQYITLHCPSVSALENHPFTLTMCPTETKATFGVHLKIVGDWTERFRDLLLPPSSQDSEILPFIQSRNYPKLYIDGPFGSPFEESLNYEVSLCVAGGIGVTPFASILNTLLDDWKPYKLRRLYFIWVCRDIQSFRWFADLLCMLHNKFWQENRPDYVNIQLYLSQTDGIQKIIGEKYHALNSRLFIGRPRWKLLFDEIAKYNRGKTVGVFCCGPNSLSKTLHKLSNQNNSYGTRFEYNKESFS
Put plainly: Inhibition of human NOX4 overexpressed in T-REx-293 cell membrane assessed as ROS production by cell free assay in presence of NADPH. The settings on record: in the assay text read “T-REx-293 cell membrane” for “human PMN cell membrane”. Put shortly:
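hNOX4 T-REx-293 cells induced with tetracycline (1 μg/mL, 24 h), sonicated in sucrose/NaCl/EGTA PBS buffer pH 7.4, membranes taken from a sucrose gradient. NADPH-triggered ROS measured by Amplex Red/HRP in PBS, with compound at 1 nM–100 μM, 20 min at 37 °C. Ki by Cheng-Prusoff from ≥3 triplicate experiments.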

Data set [1] can be described thus: Permeability across human Caco-2 cell membrane at 10 uM after 2 hrs. In kind it is ADME, cell-based. An outline of the steps:
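Caco-2 monolayers grown 20 days in DMEM, used when TEER >800 Ω·cm2. Dosed at 10 μM final in HBSS pH 6.5 with 1% DMSO, apical-to-basolateral and basolateral-to-apical. Incubated 2 h at 37 °C, both compartments sampled, LC-MS/MS with five-point calibration. Papp = (dQ/dt)/(C0A).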
A general note: Caco-2 cells form a polarised layer with tight junctions and transporters.

The nature of data set [2]: Intrinsic clearance in human liver microsomes assessed as per mg of protein at 0.5 uM. The format is ADME, Microsome. Put shortly:
(§1)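 Phase I stability assay in pooled liver microsomes (human: male and female; rat: male Sprague-Dawley). Microsomes at 0.5 mg/mL final in 0.1 M phosphate pH 7.4. Compound 0.5 μM final, 0.25% DMSO. Preincubated at 37 °C, reaction started with 1 mM NADPH. Sampled at 0, 5, 15, 30 and 45 min, with a 45 min minus-NADPH control. Methanol quench with internal standard, LC/MS-MS, intrinsic clearance calculated.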
A general note: Liver microsomes are vesicles of endoplasmic reticulum, rich in cytochrome P450 enzymes.

The nature of data set [3]: Intrinsic clearance in Sprague-Dawley rat liver microsomes assessed per mg of protein at 0.5 uM. The format is ADME, Microsome. An outline of the steps: as §1

`Cc1c2c(=O)n(-c3ccc(F)cc3)[nH]c2cc(=O)n1Cc1ccccc1`: the inhibition constant Ki at NADPH oxidase 4 stood at 0.878 µM.

In the case of `Cc1c2c(=O)n(-c3ccccc3Cl)[nH]c2cc(=O)n1CCCO`, the inhibitory constant (Ki) at NADPH oxidase 4 was found to be 0.565 µM.

As to `Cc1c2c(=O)n(-c3ccc(OCc4ccccc4)cc3)[nH]c2cc(=O)n1C`, the Ki at NADPH oxidase 4 came to 3.06 µM.

For the compound `CC(=O)n1c2cc(=O)n(Cc3cccnc3)c(C)c2c(=O)n1-c1ccccc1Cl`, on NADPH oxidase 4, the Ki amounted to 0.24 µM.

As to `Cc1c2c(=O)n(CCOc3ccc(Cl)cc3)[nH]c2cc(=O)n1Cc1ccccn1`, on NADPH oxidase 4, the Ki was 0.326 µM.

Regarding `Cc1c2c(=O)n(-c3ccccc3F)[nH]c2cc(=O)n1C`, the inhibition constant (Ki) on NADPH oxidase 4 worked out at 0.308 µM.

For `CCOCCCn1c(C)c2c(=O)n(-c3ccccc3Cl)n(Cc3ccccn3)c2cc1=O`, on NADPH oxidase 4, the Ki was over 30 µM.

As to `COCCn1[nH]c2cc(=O)n(Cc3ccccn3)c(C)c2c1=O`, on NADPH oxidase 4, the Ki was determined as 0.313 µM.

`Cc1c2c(=O)n(-c3ccccc3)[nH]c2cc(=O)n1Cc1ccco1`: the inhibitory constant (Ki) at NADPH oxidase 4 amounted to 9.49 µM.

In the case of `CC(=O)n1c2cc(=O)n(Cc3cccnc3)c(C)c2c(=O)n1-c1ccccc1`, the inhibition constant Ki at NADPH oxidase 4 amounted to 0.409 µM.

`Cc1c2c(=O)n(-c3ccc(F)cc3Cl)[nH]c2cc(=O)n1Cc1ccccn1` returned an apparent permeability coefficient (Papp) at 2 h, 10 µM in data set [1] of 134 nm/s. The microsomal CLint at 0.5 µM turned out to be 37.6 µL/min/mg in data set [2] and 84.2 µL/min/mg in data set [3]. For the same compound, the Ki at NADPH oxidase 4 is 0.235 µM.

With `Cc1c2c(=O)n(-c3ccc(F)cc3Cl)[nH]c2cc(=O)n1C`, the inhibition constant (Ki) at NADPH oxidase 4 was determined as 0.213 µM.

As for `Cc1c2c(=O)n(-c3ccccc3Cl)[nH]c2cc(=O)n1Cc1cccc(N2CCOCC2)n1`, the Ki on NADPH oxidase 4 was 0.236 µM. In data set [3], this compound displayed an intrinsic clearance (microsomal CLint) at 0.5 µM of 71.6 µL/min/mg.

`Cc1c2c(=O)n(Cc3ccc(F)cc3Cl)[nH]c2cc(=O)n1Cc1ccccn1`: the Ki at NADPH oxidase 4 amounted to 0.342 µM.

As for `Cc1c2c(=O)n(-c3ccccc3Cl)[nH]c2cc(=O)n1CC#Cc1ccccc1`, at NADPH oxidase 4, the Ki stood at 0.158 µM. For the same compound, in data set [3], the microsomal CLint at 0.5 µM was 178 µL/min/mg.

Turning to `CN(Cc1c2c(=O)n(-c3ccccc3Cl)[nH]c2cc(=O)n1CCc1ccccn1)c1ccccc1`, the Ki at NADPH oxidase 4 turned out to be 0.172 µM.

As for `Cc1c2c(=O)n(-c3cccc(Cl)c3)[nH]c2cc(=O)n1C`, at NADPH oxidase 4, the Ki worked out at 0.34 µM. Moreover, the intrinsic clearance (microsomal CLint) at 0.5 µM in data set [3] stood at 163 µL/min/mg.

For the compound `Cc1c2c(=O)n(-c3nc4ccccc4s3)n(Cc3ccccn3)c2cc(=O)n1CC1CCOC1` (stereo unspecified), on NADPH oxidase 4, the inhibition constant (Ki) is over 30 µM.

Consider `Cn1c(COCc2ccccc2Cl)c2c(=O)n(-c3ccccc3Cl)[nH]c2cc1=O`, for which the Papp at 2 h, 10 µM in data set [1] amounted to 626 nm/s. For the same compound, the microsomal CLint at 0.5 µM in data set [2] was determined as 212 µL/min/mg; in data set [3] it was 210 µL/min/mg. On NADPH oxidase 4, the Ki turned out to be 0.082 µM.

In the case of `Cc1c2c(=O)n(-c3ccccc3Cl)[nH]c2cc(=O)n1CC1CCCCC1`, at NADPH oxidase 4, the inhibition constant Ki worked out at 0.52 µM.

For `Cc1c2c(=O)n(-c3cccc(C#N)c3)[nH]c2cc(=O)n1C`, the inhibitory constant (Ki) on NADPH oxidase 4 was found to be 0.293 µM.

With `Cc1c2c(=O)n(-c3nc4ccccc4s3)n(Cc3ccccc3)c2cc(=O)n1CC1CCCO1` (stereo unspecified), on NADPH oxidase 4, the inhibitory constant (Ki) is over 30 µM.

Turning to `Cc1c2c(=O)n(Cc3ccc(Cl)cc3)[nH]c2cc(=O)n1Cc1ccccn1`, on NADPH oxidase 4, the Ki stood at 0.259 µM.

Consider `Cc1c2c(=O)n(-c3ccccc3Cl)[nH]c2cc(=O)n1CCN(C)C`, for which the inhibition constant (Ki) at NADPH oxidase 4 came to 0.235 µM.

For `Cn1c(-c2ccccc2F)c2c(=O)n(-c3ccccc3Cl)[nH]c2cc1=O`, the Ki on NADPH oxidase 4 came out at 0.128 µM.

For the compound `Cc1c2c(=O)n(-c3nc4ccccc4s3)[nH]c2cc(=O)n1Cc1ccc(C(=O)O)cc1`, the Ki on NADPH oxidase 4 came to 4.22 µM.

Consider `Cc1c2c(=O)n(-c3ccc(S(=O)(=O)N4CCN(C)CC4)cn3)[nH]c2cc(=O)n1C`, for which the inhibition constant (Ki) on NADPH oxidase 4 came out at 1.42 µM.

For the compound `Cc1c2c(=O)n(CCN3CCOCC3)[nH]c2cc(=O)n1Cc1ccccn1`, the inhibitory constant (Ki) on NADPH oxidase 4 turned out to be 0.445 µM.

Regarding `Cc1c2c(=O)n(-c3nc4ccccc4s3)n(Cc3ccccc3Cl)c2cc(=O)n1N1CCOCC1`, the Ki on NADPH oxidase 4 was over 30 µM.

As to `Cc1c2c(=O)n(Cc3cc(Cl)ccc3Cl)[nH]c2cc(=O)n1Cc1ccccn1`, the inhibition constant (Ki) on NADPH oxidase 4 is 0.218 µM.

Take `Cc1c2c(=O)n(-c3ccnc4cc(Cl)ccc34)[nH]c2cc(=O)n1Cc1ccccn1`: the Ki at NADPH oxidase 4 stood at 0.458 µM.

In the case of `Cc1c2c(=O)n(Cc3ccccc3)[nH]c2cc(=O)n1Cc1ccccn1`, the Ki on NADPH oxidase 4 is 0.463 µM.

For `Cc1c2c(=O)n(-c3ccccc3Cl)[nH]c2cc(=O)n1CCCC(=O)N1CCN(C)CC1`, at NADPH oxidase 4, the Ki amounted to 0.428 µM.

On to `Cc1c2c(=O)n(C)[nH]c2cc(=O)n1Cc1ccccn1`, for which the inhibitory constant (Ki) at NADPH oxidase 4 stood at 0.387 µM.

Regarding `Cc1c2c(=O)n(CCc3ccccc3)[nH]c2cc(=O)n1Cc1ccccn1`, at NADPH oxidase 4, the Ki came to 0.334 µM.

Take `Cc1c2c(=O)n(-c3ccccc3Cl)[nH]c2cc(=O)n1Cc1ccc(S(N)(=O)=O)cc1`: on NADPH oxidase 4, the Ki worked out at 0.259 µM.

Turning to `COc1cccc(CC(=O)n2c3cc(=O)n(Cc4cccnc4)c(C)c3c(=O)n2-c2ccccc2)c1`, the Ki on NADPH oxidase 4 came to 0.285 µM.

As to `Cc1c2c(=O)n(-c3ccccc3Cl)[nH]c2cc(=O)n1C`, the Ki at NADPH oxidase 4 is 0.215 µM. Besides, the microsomal CLint at 0.5 µM in data set [3] came out at 49.3 µL/min/mg.

On to `Cc1c2c(=O)n(-c3nc4ccccc4s3)[nH]c2cc(=O)n1N1CCOCC1`, for which, at NADPH oxidase 4, the Ki was determined as 1.21 µM.

As for `Cc1c2c(=O)n(-c3nc4ccccc4s3)[nH]c2cc(=O)n1CCc1c[nH]cn1`, the inhibition constant (Ki) on NADPH oxidase 4 worked out at 4.73 µM.

Consider `Cc1c2c(=O)n(-c3ccccc3)n(Cc3ccc(F)cc3)c2cc(=O)n1CCc1c[nH]c2ccccc12`, for which, at NADPH oxidase 4, the inhibitory constant (Ki) is over 30 µM.

`Cc1c2c(=O)n(-c3nc(-c4ccccc4)cs3)[nH]c2cc(=O)n1C`: at NADPH oxidase 4, the Ki was 1.95 µM.

Regarding `Cc1c2c(=O)n(-c3nc4ccccc4s3)[nH]c2cc(=O)n1CCc1c[nH]c2ccccc12`, at NADPH oxidase 4, the Ki stood at 1.84 µM.

In the case of `Cc1c2c(=O)n(-c3ccc4nncn4n3)[nH]c2cc(=O)n1Cc1cccc(Oc2ccccc2)c1`, the inhibition constant (Ki) at NADPH oxidase 4 was over 30 µM.

In the case of `Cc1c2c(=O)n(-c3ccccc3Cl)[nH]c2cc(=O)n1Cc1ccc(CN2CCN(C)CC2)cc1`, the Ki on NADPH oxidase 4 was 0.515 µM.

On to `Cc1c2c(=O)n(-c3ccccc3Cl)[nH]c2cc(=O)n1NC(=O)COc1ccc(F)cc1`, for which the inhibitory constant (Ki) on NADPH oxidase 4 was 0.218 µM.

For the compound `CC(=O)n1c2cc(=O)n(Cc3cccnc3)c(C)c2c(=O)n1-c1ccccc1C`, the inhibition constant (Ki) on NADPH oxidase 4 was found to be 0.398 µM.

For the compound `Cc1c2c(=O)n(-c3ccccc3)[nH]c2cc(=O)n1CCc1ccccc1`, the Ki at NADPH oxidase 4 was determined as 5.23 µM.

Take `CC(=O)Nc1cccc(-n2[nH]c3cc(=O)n(C)c(C)c3c2=O)c1`: the Ki on NADPH oxidase 4 turned out to be 0.328 µM.

Consider `COc1cccc(N2CCN(Cc3c4c(=O)n(-c5ccccc5Cl)[nH]c4cc(=O)n3C)CC2)c1`, for which the values for the microsomal CLint at 0.5 µM in data set [2] and in data set [3] were 57.9 µL/min/mg and 121 µL/min/mg, respectively. For the same compound, on NADPH oxidase 4, the Ki was 0.065 µM.

Regarding `Cc1c2c(=O)n(-c3ccccc3)[nH]c2cc(=O)n1Cc1ccc2c(c1)OCO2`, the inhibition constant (Ki) on NADPH oxidase 4 was found to be 5.44 µM.

Regarding `Cc1ccccc1-n1[nH]c2cc(=O)n(Cc3ccccn3)c(C)c2c1=O`, the inhibition constant (Ki) at NADPH oxidase 4 came out at 0.173 µM.

With `Cc1c2c(=O)n(C)[nH]c2cc(=O)n1C`, the Ki at NADPH oxidase 4 was found to be 2.18 µM.

For `Cc1c2c(=O)n(-c3ccccc3)n(Cc3ccccc3Cl)c2cc(=O)n1CCCN1CCCC1=O`, at NADPH oxidase 4, the Ki was over 30 µM.

What is called Ki is the dissociation constant of the complex between target and ligand, obtained from inhibition or displacement. Usually Papp stands for the rate of passage across a membrane or cell layer, normalised by area and donor concentration. Higher therefore signals ready permeation. As a reminder, the microsomal CLint is the capacity of the preparation to metabolise the compound, expressed as a volume cleared per time.
